Measurements published in ChEMBL document CHEMBL5058577, “EUbOPEN Chemogenomics Library 2 (Multiplex)” (2022).

Tested on: U2OS
Experiment: Multiplex assay against U2OS
Type: toxicity, cell-based
Conditions: human
In short: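 With compound added, live cells were imaged on a CQ1 microscope at 37°C and 5% CO2; staining with Hoechst33342, BioTracker Green Microtubule Cytoskeleton Dye, MitoTracker Red and Annexin V Alexa Fluor 680 had been done at seeding. The CellPathfinder machine-learning gating scheme split cells into Hoechst high-intensity objects or normal cells, normal cells into healthy, pyknosed or fragmented nuclei, and pyknosed cells into mitotic or apoptotic. The tubulin, mitochondrial-mass and membrane-permeability phenotypes are per cents of healthy-nucleus cells.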

[1] = 12 h, 1 µM, compound concentration 1 uM, replicate 1
[2] = 12 h, 1 µM, compound concentration 1 uM, replicate 2
[3] = 12 h, 10 µM, compound concentration 10 uM, replicate 1
[4] = 12 h, 10 µM, compound concentration 10 uM, replicate 2
[5] = 24 h, 1 µM, compound concentration 1 uM, replicate 1
[6] = 24 h, 1 µM, compound concentration 1 uM, replicate 2
[7] = 24 h, 10 µM, compound concentration 10 uM, replicate 1
[8] = 24 h, 10 µM, compound concentration 10 uM, replicate 2
[9] = 48 h, 1 µM, compound concentration 1 uM, replicate 1
[10] = 48 h, 1 µM, compound concentration 1 uM, replicate 2
[11] = 48 h, 10 µM, compound concentration 10 uM, replicate 1
[12] = 48 h, 10 µM, compound concentration 10 uM, replicate 2

CCCCC1=NC2(CCCC2)C(=O)N1Cc1ccc(-c2ccccc2-c2nnn[nH]2)cc1 [IRBESARTAN]
Population Apoptotic (%) [1]: 83% | Population Fragmented Nuclei (%) [1]: 25% | Population Healthy Nuclei (%) [1]: 66% | Population Hoechst High Intensity Objects (%) [1]: 2% | Population Membrane Permeable-Phenotype (%) [1]: 5% | Population Mitochondria Different-Phenotype (%) [1]: 1% | Population Mitotic Cells (%) [1]: 16% | Population Normal (%) [1]: 97% | Population Pyknosed Nuclei (%) [1]: 7% | Population Tubulin-Different-Phenotype (%) [1]: 1% | Total Cell Count [1]: 233 | Population Apoptotic (%) [2]: 77% | Population Fragmented Nuclei (%) [2]: 9% | Population Healthy Nuclei (%) [2]: 82% | Population Hoechst High Intensity Objects (%) [2]: 0% | Population Membrane Permeable-Phenotype (%) [2]: 11% | Population Mitotic Cells (%) [2]: 22% | Population Normal (%) [2]: 99% | Population Tubulin-Different-Phenotype (%) [2]: 8% | Total Cell Count [2]: 124 | Population Apoptotic (%) [3]: 91% | Population Fragmented Nuclei (%) [3]: 22% | Population Healthy Nuclei (%) [3]: 68% | Population Hoechst High Intensity Objects (%) [3]: 2% | Population Membrane Permeable-Phenotype (%) [3]: 4% | Population Mitochondria Different-Phenotype (%) [3]: 3% | Population Mitotic Cells (%) [3]: 8% | Population Normal (%) [3]: 97% | Population Pyknosed Nuclei (%) [3]: 9% | Population Tubulin-Different-Phenotype (%) [3]: 2% | Total Cell Count [3]: 254 | Population Apoptotic (%) [4]: 100% | Population Fragmented Nuclei (%) [4]: 18% | Population Healthy Nuclei (%) [4]: 74% | Population Hoechst High Intensity Objects (%) [4]: 0% | Population Membrane Permeable-Phenotype (%) [4]: 8% | Population Mitochondria Different-Phenotype (%) [4]: 6% | Population Mitotic Cells (%) [4]: 0% | Population Normal (%) [4]: 100% | Population Pyknosed Nuclei (%) [4]: 8% | Population Tubulin-Different-Phenotype (%) [4]: 8% | Total Cell Count [4]: 100 | Population Apoptotic (%) [5]: 70% | Population Fragmented Nuclei (%) [5]: 23% | Population Healthy Nuclei (%) [5]: 69% | Population Hoechst High Intensity Objects (%) [5]: 3% | Population Membrane Permeable-Phenotype (%) [5]: 6% | Population Mitochondria Different-Phenotype (%) [5]: 3% | Population Mitotic Cells (%) [5]: 29% | Population Normal (%) [5]: 96% | Population Pyknosed Nuclei (%) [5]: 7% | Population Tubulin-Different-Phenotype (%) [5]: 3% | Total Cell Count [5]: 241 | Population Apoptotic (%) [6]: 66% | Population Fragmented Nuclei (%) [6]: 12% | Population Healthy Nuclei (%) [6]: 76% | Population Hoechst High Intensity Objects (%) [6]: 2% | Population Membrane Permeable-Phenotype (%) [6]: 9% | Population Mitochondria Different-Phenotype (%) [6]: 2% | Population Mitotic Cells (%) [6]: 33% | Population Normal (%) [6]: 97% | Population Pyknosed Nuclei (%) [6]: 10% | Population Tubulin-Different-Phenotype (%) [6]: 4% | Total Cell Count [6]: 142 | Population Apoptotic (%) [7]: 96% | Population Fragmented Nuclei (%) [7]: 18% | Population Healthy Nuclei (%) [7]: 73% | Population Hoechst High Intensity Objects (%) [7]: 2% | Population Membrane Permeable-Phenotype (%) [7]: 6% | Population Mitochondria Different-Phenotype (%) [7]: 3% | Population Mitotic Cells (%) [7]: 4% | Population Normal (%) [7]: 97% | Population Pyknosed Nuclei (%) [7]: 8% | Population Tubulin-Different-Phenotype (%) [7]: 4% | Total Cell Count [7]: 301 | Population Apoptotic (%) [8]: 91% | Population Healthy Nuclei (%) [8]: 72% | Population Hoechst High Intensity Objects (%) [8]: 0% | Population Membrane Permeable-Phenotype (%) [8]: 7% | Population Mitotic Cells (%) [8]: 8% | Population Normal (%) [8]: 99% | Population Tubulin-Different-Phenotype (%) [8]: 3% | Total Cell Count [8]: 135 | Population Apoptotic (%) [9]: 97% | Population Fragmented Nuclei (%) [9]: 18% | Population Healthy Nuclei (%) [9]: 71% | Population Hoechst High Intensity Objects (%) [9]: 2% | Population Membrane Permeable-Phenotype (%) [9]: 5% | Population Mitochondria Different-Phenotype (%) [9]: 2% | Population Mitotic Cells (%) [9]: 2% | Population Normal (%) [9]: 97% | Population Pyknosed Nuclei (%) [9]: 10% | Population Tubulin-Different-Phenotype (%) [9]: 2% | Total Cell Count [9]: 357 | Population Apoptotic (%) [10]: 94% | Population Fragmented Nuclei (%) [10]: 14% | Population Healthy Nuclei (%) [10]: 76% | Population Hoechst High Intensity Objects (%) [10]: 4% | Population Membrane Permeable-Phenotype (%) [10]: 6% | Population Mitochondria Different-Phenotype (%) [10]: 1% | Population Mitotic Cells (%) [10]: 5% | Population Normal (%) [10]: 95% | Population Pyknosed Nuclei (%) [10]: 9% | Total Cell Count [10]: 198 | Population Apoptotic (%) [11]: 89% | Population Fragmented Nuclei (%) [11]: 14% | Population Healthy Nuclei (%) [11]: 75% | Population Hoechst High Intensity Objects (%) [11]: 3% | Population Membrane Permeable-Phenotype (%) [11]: 7% | Population Mitochondria Different-Phenotype (%) [11]: 3% | Population Mitotic Cells (%) [11]: 10% | Population Normal (%) [11]: 96% | Population Pyknosed Nuclei (%) [11]: 9% | Population Tubulin-Different-Phenotype (%) [11]: 3% | Total Cell Count [11]: 419 | Population Apoptotic (%) [12]: 94% | Population Fragmented Nuclei (%) [12]: 16% | Population Healthy Nuclei (%) [12]: 72% | Population Hoechst High Intensity Objects (%) [12]: 4% | Population Membrane Permeable-Phenotype (%) [12]: 9% | Population Mitochondria Different-Phenotype (%) [12]: 7% | Population Mitotic Cells (%) [12]: 5% | Population Normal (%) [12]: 95% | Population Pyknosed Nuclei (%) [12]: 10% | Population Tubulin-Different-Phenotype (%) [12]: 7% | Total Cell Count [12]: 175
